NadD inh: inhibitors of Staphylococcus aureus NadD | inhibition, % at 20 µM | 360,000 tested, 0.78% active | purified NadD enzyme, colorimetric absorbance read-out | AID 602399; in the data active = inhibition above about 26%
SENP1 FRET inh: blocks the human SENP1 SUMO protease catalytic domain. recombinant SENP1 catalytic domain, CyPet-SUMO1-YPet FRET cleavage. inhibition, % at 10 µM. 360,000 tested, 0.21% active. Q9P0U3;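 active = inhibition at least 30% at 10 µM, raw YFP signal under a set limit, fluorescence ratio 0.5 to 1.5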
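Test system: human SENP1 catalytic domain; medium: Tris pH 8 buffer plus EDTA, NaCl, BME, BSA, NP40, catalase; incubation: 50 min reaction at room temperature; technique: FRET, CFP and YFP emission; controls: no-enzyme low control and enzyme-plus-DMSO high control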
UCH37 DUB inh: blocks the human deubiquitinase UCH37 | inhibition, % (test concentration not listed) | 330,000 tested, 0.33% active | purified proteasome/UCH37, Ub-AMC cleavage fluorescence | AID 588478;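 active = mean inhibition over replicate wells above about 20%, limit read from the data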
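Reagent: Ub-AMC substrate; assay system: Proteasome-associated human UCH37 deubiquitinase; controls: no-proteasome and no-compound wells; read-out: % inhibition of Ub-AMC cleavage fluorescence; timing: 30 min preincubation with enzyme, 25 min cleavage at room temperature; signal: AMC fluorescence from Ub-AMC cleavage, excitation 355 nm, emission 460 nm; buffer or medium: Tris-HCl pH 7.4 plus ovalbumin, ATP-MgCl2, DTT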
ATG4B inhibitor: blocks human ATG4B protease cleavage of LC3 substrate; inhibition, % at 8.33 µM; AID 504462; ATG4B cleavage of LC3-PLA2, NBD-HPC fluorescence, 1 h; Q9Y4P1; 340,000 tested, 0.51% active; in the data active = inhibition above about 40%
Target sequence (Q9Y4P1 whole entry, looked up): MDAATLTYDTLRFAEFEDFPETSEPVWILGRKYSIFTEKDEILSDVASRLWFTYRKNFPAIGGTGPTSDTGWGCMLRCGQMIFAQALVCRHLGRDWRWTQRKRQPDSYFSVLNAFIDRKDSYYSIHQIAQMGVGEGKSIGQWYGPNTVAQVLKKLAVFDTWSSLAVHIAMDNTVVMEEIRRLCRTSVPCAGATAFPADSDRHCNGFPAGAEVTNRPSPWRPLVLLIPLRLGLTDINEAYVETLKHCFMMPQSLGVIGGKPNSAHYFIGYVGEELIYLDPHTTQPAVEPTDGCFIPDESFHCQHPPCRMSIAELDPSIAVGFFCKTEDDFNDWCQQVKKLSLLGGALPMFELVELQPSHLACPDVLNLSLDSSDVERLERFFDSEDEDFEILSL
GRIN3A LBD mod: modulators (binders) of human NR3A ligand-binding domain | NR3A LBD differential scanning fluorimetry, Tm shift; 0% = protein alone, 100% = glycine-bound protein | 340,000 tested, 2.5% active | Tm shift relative to glycine control, % at 25 µM;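 active = melting temperature shift of at least 10% of the positive control shift, at one fixed dose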
A number is an active result; 0 = inactive; - = no result shown. A selection: hits, their analogues and other compounds. The true share with any hit is near 3.6%.

SMILES	NadD inh	SENP1 FRET inh	UCH37 DUB inh	ATG4B inhibitor	GRIN3A LBD mod
CCC(=O)c1ccc(N2CCN(C(=O)c3cc([N+](=O)[O-])ccc3N3CCN(C)CC3)CC2)c(F)c1	0	0	0	0	14
Cc1onc(-c2ccccc2)c1CNC(=O)Nc1ccc(C(F)(F)F)cc1	0	0	0	0	10.9
CCNc1nc(NCC)nc(NN=Cc2ccc(OC)cc2)n1	-	-	0	-	-
COc1c(C=NNC(=O)c2ccccc2O)c(CCN(C)C(C)=O)cc2c1OCO2	-	-	0	-	-
Nc1sc(-c2ccccc2)cc1C(=O)N/N=C/c1ccc(Cl)cc1	0	0	-	0	13
CC(C)CC1(C)NC(=O)NC1=O (stereo not drawn)	0	0	0	0	10.8
O=C(Nc1ccccc1O)c1c(O)c2c([nH]c1=O)CCCC2	0	0	-	0	14
CCOc1ccc(NC(=O)c2cc3ccccc3cc2O)cc1	0	0	0	0	0
COc1cc(/C=N\Nc2ccc([N+](=O)[O-])cc2)ccc1OCC(=O)Nc1ccc(C)c(C)c1	0	0	-	0	17
O=C(Nc1ccc2c(c1)OCO2)c1cccc(F)c1	0	0	0	0	0
CC(=O)N1CCN(c2ccccc2NC(=O)COc2cc(C)ccc2C(C)C)CC1	0	0	0	0	0
O=S(=O)(/C=C/C=C/S(=O)(=O)c1ccccc1)c1ccccc1	0	0	-	0	12.6
COc1cccc(C=NNC(=O)c2c(C)nc3ccc(Br)cn23)c1	-	-	0	-	-
O=C(N/N=C/c1ccc(-c2cccc(C(F)(F)F)c2)o1)c1cccc(F)c1	0	0	-	0	11
CCOc1ccc(N/C=C/C(=O)c2ccc(C)cc2)c([N+](=O)[O-])c1	0	0	0	0	0
ON=Cc1ccc(-c2cc(Cl)ccc2Cl)o1	-	-	0	-	-
NC(=O)c1ccc(NC(=O)c2ccc(COc3ccccc3Br)cc2)cc1	0	0	0	0	22
O=C(COC(=O)Cn1cnc2ccccc21)Nc1cc2c(cc1Cl)C(=O)c1ccccc1C2=O	39.5	0	0	0	0
CC(=O)Nc1ccc(NC(=S)NC(=O)c2cc3ccccc3o2)cc1	0	0	0	0	16
Cc1ccc(Cn2c(SCC(=O)NN=Cc3ccccc3OCC(=O)O)nc3ccccc32)cc1	-	-	0	-	-
Cc1ccc2c(c1)c1ccc3c(c1n2C)C(=O)C=CC3=O	48.2	0	0	0	0
O=S(=O)(Nc1ccc(-n2cccc2)cc1)c1ccc(F)cc1	0	0	0	0	0
O=C(CSc1nnc(SCc2cccc3ccccc23)s1)NN=Cc1c[nH]c2ccccc12	-	-	0	-	-
O=c1oc2ccc(Cl)cc2cc1-c1ccccc1	0	0	0	0	14
CN(C)c1ccc(/C=N/NC(=O)c2ccc(NC(=O)c3ccccc3)cc2)cc1	0	0	-	0	19
SMILES	NadD inh	SENP1 FRET inh	UCH37 DUB inh	ATG4B inhibitor	GRIN3A LBD mod
CCc1ccc(NC(=O)CSc2nnc(-c3n[nH]c4ccccc34)n2-c2ccccc2)cc1	0	0	0	0	23
Cc1ccc(NC(=O)c2nc[nH]c2C(=O)N2CCN(C(=O)OC(C)(C)C)CC2)cc1	0	0	0	0	11.5
COc1ccc(N=C2NN=C(c3ccc4c(c3)OCCO4)CS2)cc1	0	0	0	0	0
Cc1ccc(N2CCN(N=C/C=C/c3ccccc3)CC2)cc1	-	-	0	-	-
COc1ccc(NC(=O)c2sc(NC(=O)COc3ccccc3)nc2C)cc1	0	0	0	0	14
O=C(OCc1nc2ccsc2c(=O)[nH]1)c1ccco1	0	0	0	0	0
Cc1nc2ccc(NC(=O)c3ccc(C)c(S(=O)(=O)N4CCOCC4)c3)cc2s1	0	0	0	0	13.3
Cn1cccc1-c1nc2ccc(NC(=O)c3ccc([N+](=O)[O-])cc3)cc2[nH]1	0	0	-	0	27
CC(=O)Oc1ccc2oc(/C=C/N(C)C)c([N+](=O)[O-])c2c1	0	0	22	0	0
CCc1ccc(C(=O)/C=C2\Sc3ccccc3NC2=O)cc1	0	0	0	56	0
CC(C)Oc1ccc(CNC(=S)Nc2ccccc2)cc1Cl	0	0	0	0	0
O=C(C1CCN(c2ncnc3c2nc2n3CCCCC2)CC1)N1CCN(c2ccccc2F)CC1	0	0	0	0	0
O=C(NN=Cc1coc2ccccc2c1=O)c1cc(O)cc(O)c1	-	-	0	-	-

Source: PubChem BioAssay
